Data: ChEMBL document CHEMBL5584364, “Reaping the Chemical Diversity of Morinagamyces vermicularis Using Feature-Based Molecular Networking” (J Nat Prod, 2024)
Converted amounts (≈) assume the structure as drawn. The source made the active and inactive calls. No cut-off for these calls is given here.

Key:
Candida albicans = assay: Antifungal activity against Candida albicans assessed as reduction in fungal growth incubated for overnight by serial dilution assay; format: functional
Procedure, shortened: (§1)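 MIC50 determined against five fungi (C. albicans, M. hiemalis, R. glutinis, S. pombe, W. anomalus), with nystatin as positive control. Values given in µg/mL; "–" means no inhibition under test conditions.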

Mucor hiemalis = assay: Antifungal activity against Mucor hiemalis assessed as reduction in fungal growth incubated for overnight by serial dilution assay; format: functional; procedure, shortened: as §1
Rhodotorula glutinis = assay: Antifungal activity against Rhodotorula glutinis assessed as reduction in fungal growth incubated for overnight by serial dilution assay; format: functional; procedure, shortened: as §1
[1] = system: Schizosaccharomyces pombe; assay: Antifungal activity against Schizosaccharomyces pombe assessed as reduction in fungal growth incubated for overnight by serial dilution assay; format: functional; procedure, shortened: as §1
Wickerhamomyces anomalus = assay: Antifungal activity against Wickerhamomyces anomalus assessed as reduction in fungal growth incubated for overnight by serial dilution assay; format: functional; procedure, shortened: as §1
Bacillus subtilis = assay: Antibacterial activity against Bacillus subtilis assessed as reduction in microbial growth incubated for overnight by serial dilution assay; format: functional
Procedure, shortened: (§2)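 MIC50 determined against Gram-positive and Gram-negative bacteria. Positive controls: oxytetracycline for most bacteria, ciprobay for A. baumannii, gentamycin for Ps. aeruginosa. Values given in µg/mL; "–" means no inhibition under test conditions.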

[2] = system: Chromobacterium violaceum; assay: Antibacterial activity against Chromobacterium violaceum assessed as reduction in microbial growth incubated for overnight by serial dilution assay; format: functional; procedure, shortened: as §2
Escherichia coli = assay: Antibacterial activity against Escherichia coli assessed as reduction in microbial growth incubated for overnight by serial dilution assay; format: functional; procedure, shortened: as §2
Pseudomonas aeruginosa = assay: Antibacterial activity against Pseudomonas aeruginosa assessed as reduction in microbial growth incubated for overnight by serial dilution assay; format: functional, organism-based; procedure, shortened: as §2
Staphylococcus aureus = assay: Antibacterial activity against Staphylococcus aureus assessed as reduction in microbial growth incubated for overnight by serial dilution assay; format: functional; procedure, shortened: as §2
[3] = (§3) Cytotoxicity against human KB-3-1 cells assessed as reduction in cell viability after 5 days by MTT assay; format: toxicity, cell-based; details: human, KB-3-1 cells
Procedure, shortened: (§4)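 Cytotoxicity read by MTT method against mammalian cell lines (human endocervical adenocarcinoma KB 3.1, mouse fibroblast L929), with epothilone B as positive control. IC50 reported in µM.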

[4] = Cytotoxicity against mouse L929 cells assessed as reduction in cell viability after 5 days by MTT assay; format: toxicity, cell-based; procedure, shortened: as §4
KB 3-1 = assay: as §3; format: toxicity, cell-based; details: kb 3-1; procedure, shortened: as §4
Acinetobacter baumannii = assay: Antibacterial activity against Acinetobacter baumannii assessed as reduction in microbial growth incubated for overnight by serial dilution assay

| Molecule | MIC (Mucor hiemalis) [µg/mL] | MIC (Rhodotorula glutinis) [µg/mL] | MIC [1] [µg/mL] | MIC (Wickerhamomyces anomalus; Hansenula anomala) [µg/mL] | MIC (Bacillus subtilis) [µg/mL] | Activity [2] | Activity (Escherichia coli) | Activity (Pseudomonas aeruginosa) | MIC (Staphylococcus aureus) [µg/mL] | IC50 at 5 days [3] [µM] | IC50 at 5 days [4] [µM] | MIC (Candida albicans) [µg/mL] | further results |
| --- | --- | --- | --- | --- | --- | --- | --- | --- | --- | --- | --- | --- | --- |
| CN1C(=O)C23SSC4c5ccccc5O[C@]41C(=O)N2O[C@]1(C[C@H](O)[C@H](O)CC1=O)[C@H]3O (stereo partly specified) | 33.3 (≈ 71.4 µM) | 66.6 (≈ 143 µM) | 66.6 (≈ 143 µM) | 66.6 (≈ 143 µM) | 33.3 | inactive | inactive | inactive | 33.3 | 54 | 58 | – | Activity (Candida albicans): inactive |
| CN1C(=O)C23SSSC4c5ccccc5O[C@]41C(=O)N2O[C@]1(C[C@H](O)[C@H](O)CC1=O)[C@H]3O (stereo partly specified) | 66.6 (≈ 134 µM) | 66.6 (≈ 134 µM) | 66.6 (≈ 134 µM) | 33.3 (≈ 66.8 µM) | 66.6 | inactive | inactive | inactive | – | – | 50 | 66.6 (≈ 134 µM) | Activity (Staphylococcus aureus): inactive; IC50 (KB 3-1): Non-Toxic |
| CN(C)[C@@H]1C(O)=C(C(N)=O)C(=O)[C@@]2(O)C(O)=C3C(=O)c4c(O)cccc4[C@@](C)(O)[C@H]3[C@H](O)[C@@H]12 [OXYTETRACYCLINE] | – | – | – | – | 16.6 | – | – | – | 0.83 | – | – | – | MIC [2]: 0.83 µg/mL; MIC (Escherichia coli): 3.3 µg/mL |
| NYSTATIN | 8.3 | 2.1 | 4.2 | – | – | – | – | – | – | – | – | 16.6 | MIC (Wickerhamomyces anomalus): 8.3 µg/mL |
| CSC1c2ccccc2O[C@]12C(=O)N1O[C@]3(CCC=CC3=O)[C@@H](O)C1(SC)C(=O)N2C (stereo partly specified) | – | – | – | – | 66.6 | inactive | inactive | inactive | 66.6 | 15 | 5 | – | Activity (Candida albicans): inactive; Activity (Mucor hiemalis): inactive; Activity (Rhodotorula glutinis): inactive; Activity [1]: inactive; Activity (Wickerhamomyces anomalus): inactive |
| GENTAMICIN | – | – | – | – | – | – | – | – | – | – | – | – | MIC (Pseudomonas aeruginosa): 0.42 µg/mL |
| O=C(O)c1cn(C2CC2)c2cc(N3CCNCC3)c(F)cc2c1=O [CIPROFLOXACIN] | – | – | – | – | – | – | – | – | – | – | – | – | MIC (Acinetobacter baumannii): 0.53 µg/mL |
| CN1C(=O)C23SSC4c5ccccc5O[C@]41C(=O)N2O[C@]1(C[C@H](O)C=CC1=O)[C@H]3O (stereo partly specified) | 8 (≈ 17.8 µM) | 33.3 (≈ 74.3 µM) | 66.6 (≈ 149 µM) | 33.3 (≈ 74.3 µM) | 16.6 | – | inactive | inactive | 8.3 | 49 | 42 | 66.6 (≈ 149 µM) | MIC [2]: 16.6 µg/mL |
| C/C(=C\c1csc(C)n1)[C@@H]1C[C@@H]2O[C@@H]2CCC[C@H](C)[C@H](O)[C@@H](C)C(=O)C(C)(C)[C@H](O)CC(=O)O1 | – | – | – | – | – | – | – | – | – | 4e-05 | 0.00052 | – | – |
